# Experimental data reported in publication PMC4804703 (ACS chemical neuroscience, 2015).
# “Also recorded” adds a separate entry of the source. Like-named read-outs stand apart in the source and are kept apart here.
# Experiments:
# [1] = system: recombinant hCB1R; conditions: cited from earlier work
# [2] = biological target: hCB1R (Homo sapiens, UniProt P21554); assay: Cellular cAMP assay, forskolin-stimulated, Flp-In-293 cells; assay type: cell-based; conditions: for potency relative to AEA, inhibition of forskolin-stimulated cAMP production: greater than the potency reported for AEA in this assay
# [3] = system: rat CB1R (rCB1R); conditions: cited from earlier work; for selectivity vs CB2R: rCB1R vs CB2R
# [4] = biological target: CB1R in mouse hippocampus (Mus musculus, UniProt P47746); assay: [^35S]GTPγS binding, mouse hippocampus membranes; assay type: biochemical; conditions: for EC50: read-out: EC50, stimulation of [^35S]GTPγS binding, n = 3–4
# [5] = biological target: hemagglutinin (HA)-tagged rCB1R (Rattus norvegicus, UniProt P20272); assay: CB1R internalization, HEK293 cells; assay type: cell-based; conditions: 30 min at 37 °C; best-fit sigmoidal curve
# [6] = biological target: T1, hCB1R C7.42(386)S (Homo sapiens, UniProt P21554, C386S); assay: Covalent labeling assay; assay type: binding; conditions: C7.42(386)S mutant; 20 nM AM3677
# Summary of the method: (§1)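 Flp-In-293 membranes stably expressing the Cys→Ser hCB1R mutant, at 0.8 mg/mL in TME-0.1% BSA, were preincubated with 20 nM test compound (controls without) at 30 °C for 1 h. Unbound probe was removed by 27 000g spins, TME-1% BSA washes (one 20 min at 30 °C) and TME washes.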
# [7] = biological target: T2, hCB1R C1.55(139)S (Homo sapiens, UniProt P21554, C139S); assay: Covalent labeling assay; assay type: binding; conditions: C1.55(139)S mutant; 20 nM AM3677
# Summary of the method: as §1
# [8] = biological target: T3, hCB1R C4.47(238)S (Homo sapiens, UniProt P21554, C238S); assay: Covalent labeling assay; assay type: binding; conditions: C4.47(238)S mutant
# Summary of the method: as §1
# [9] = biological target: T4, hCB1R C7.38(382)S (Homo sapiens, UniProt P21554, C382S); assay: Competition binding with [^3H]CP55,940, Flp-In-293 membranes; conditions: read-out: apparent Ki (95% CI); C7.38(382)S mutant; [^3H]CP55,940 0.75 nM
# [10] = biological target: T2, hCB1R C1.55(139)S; assay: as above; conditions: read-out: apparent Ki (95% CI); C1.55(139)S mutant; [^3H]CP55,940 0.75 nM
# [11] = biological target: T1, hCB1R C7.42(386)S; assay: as above; conditions: read-out: apparent Ki (95% CI); C7.42(386)S mutant; [^3H]CP55,940 0.75 nM
# [12] = Binding to membranes from nontransfected cells; conditions: membranes from nontransfected Flp-In-293 cells; data not shown
# Summary of the method: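 Membranes from non-transfected Flp-In-293 cells were prepared by cavitation and ultracentrifugation and resuspended in TME (25 mM Tris-HCl, 5 mM MgCl₂, 1 mM EDTA, pH 7.4). […] Filters were washed in ice-cold buffer and counted by scintillation.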
# [13] = biological target: T5, hCB1R C6.47(355)S (Homo sapiens, UniProt P21554, C355S); assay: Competition binding with [^3H]CP55,940, Flp-In-293 membranes; conditions: read-out: apparent Ki (95% CI); C6.47(355)S mutant; [^3H]CP55,940 0.75 nM
# [14] = biological target: T5, hCB1R C6.47(355)S; assay: Covalent labeling assay; assay type: binding; conditions: C6.47(355)S mutant; AM3677 10-fold apparent Ki
# Summary of the method: as §1
# [15] = system: Flp-In cells that were not transfected with CB1Rs; assay: Cellular cAMP assay, non-transfected control cells; assay type: cell-based; conditions: routine control; data not shown
# [16] = biological target: T3, hCB1R C4.47(238)S; assay: Competition binding with [^3H]CP55,940, Flp-In-293 membranes; conditions: read-out: apparent Ki (95% CI); C4.47(238)S mutant; [^3H]CP55,940 0.75 nM
# [17] = biological target: T4, hCB1R C7.38(382)S; assay: Covalent labeling assay; assay type: binding; conditions: C7.38(382)S mutant; 20 nM AM3677
# Summary of the method: as §1
# [18] = biological target: WT and Cys mutant hCB1R variants; assay: Saturation binding of [^3H]CP55,940, Flp-In-293 membranes; set-up: species or system human; conditions: average across all six hCB1R variants; mean ± SEM, n = 6
# T5 sequence (P21554 whole entry C355S): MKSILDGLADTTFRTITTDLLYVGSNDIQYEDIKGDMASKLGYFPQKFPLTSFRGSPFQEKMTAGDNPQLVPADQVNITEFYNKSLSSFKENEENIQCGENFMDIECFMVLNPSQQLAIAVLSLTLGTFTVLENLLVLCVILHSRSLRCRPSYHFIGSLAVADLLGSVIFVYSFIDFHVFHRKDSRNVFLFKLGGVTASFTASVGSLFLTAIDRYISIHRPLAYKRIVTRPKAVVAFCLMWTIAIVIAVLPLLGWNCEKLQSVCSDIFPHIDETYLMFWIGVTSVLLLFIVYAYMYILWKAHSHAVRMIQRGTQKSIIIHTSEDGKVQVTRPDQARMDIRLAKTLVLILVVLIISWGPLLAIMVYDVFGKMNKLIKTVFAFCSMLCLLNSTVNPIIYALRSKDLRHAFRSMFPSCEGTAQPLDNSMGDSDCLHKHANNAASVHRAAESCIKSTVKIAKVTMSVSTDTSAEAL
# hCB1R, sequence (P21554 whole entry): as the sequence (P21554 whole entry C355S) above, with S355C counted along it
# CB1R in mouse hippocampus, sequence (P47746 whole entry): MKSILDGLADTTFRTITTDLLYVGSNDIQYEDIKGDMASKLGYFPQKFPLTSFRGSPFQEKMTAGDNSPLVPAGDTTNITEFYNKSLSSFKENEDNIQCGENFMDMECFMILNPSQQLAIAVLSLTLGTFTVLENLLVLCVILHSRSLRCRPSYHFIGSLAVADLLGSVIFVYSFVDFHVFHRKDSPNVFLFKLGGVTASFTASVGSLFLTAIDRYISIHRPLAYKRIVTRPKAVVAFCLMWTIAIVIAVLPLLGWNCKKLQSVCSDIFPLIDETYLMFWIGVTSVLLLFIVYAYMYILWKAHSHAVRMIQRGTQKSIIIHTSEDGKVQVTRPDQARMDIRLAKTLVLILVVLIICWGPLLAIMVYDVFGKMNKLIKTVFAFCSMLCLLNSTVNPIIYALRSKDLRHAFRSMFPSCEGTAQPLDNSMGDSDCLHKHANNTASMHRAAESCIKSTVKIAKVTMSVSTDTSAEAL
# T3 sequence (P21554 whole entry C238S): as the sequence (P21554 whole entry C355S) above, with C238S, S355C counted along it
# T2 sequence (P21554 whole entry C139S): as the sequence (P21554 whole entry C355S) above, with C139S, S355C counted along it
# T4 sequence (P21554 whole entry C382S): as the sequence (P21554 whole entry C355S) above, with S355C, C382S counted along it
# T1 sequence (P21554 whole entry C386S): as the sequence (P21554 whole entry C355S) above, with S355C, C386S counted along it
# hemagglutinin (HA)-tagged rCB1R, sequence (P20272 whole entry): as the sequence (P47746 whole entry) above, with D95E counted along it
smiles,measurement,setting,value
"CCCCC/C=C\C/C=C\C/C=C\C/C=C\CCCC(=O)NC1CC1 [ACPA, (5Z,8Z,11Z,14Z)-eicosa-5,8,11,14-tetraenoic acid cyclopropylamide]",agonist type,[1],full agonist
same,"potency relative to AEA, inhibition of forskolin-stimulated cAMP production",[2],~ 200 fold
same,selectivity vs CB2R,[3],60 to 300 fold
same,Ki,"[3]; read-out: apparent Ki, rCB1R, [^3H]CP55,940 as competitive radioligand",2.2 to 2.7 nM
"CCCCC/C=C\C/C=C\C/C=C\C/C=C\CCCC(=O)NCCO [AEA, arachidonoylethanolamide, reference compound]",Emax,"[4]; read-out: maximum response, [^35S]GTPγS binding",34 ± 1.5%
same,Ki,[3]; rCB1R,61 nM
"O=C(CCC/C=C\C/C=C\C/C=C\C/C=C\CCCCCN=C=S)NC1CC1 [AM3677, 20-isothiocyanato-eciosa-5,8,11,14-tetraenoic acid cyclopropylamide]",maximum internalization,[5],~ 42%
same,degree of irreversible labeling,[6],comparable to that displayed by WT hCB1R
same,degree of irreversible labeling,[7],comparable to that displayed by WT hCB1R
same,degree of irreversible labeling,[8]; 20 nM AM3677,comparable to that displayed by WT hCB1R
same,"reduction of [^3H]CP55,940 specific binding (Bmax)",[8]; AM3677 at 10-fold its apparent Ki,at least 43%
same,Ki,[9],1.9 nM
same,Ki,[10],2.3 nM
same,Ki,[11],1.6 nM
same,specific binding,[12],No specific
same,Ki,[13],2.2 nM
same,"effect of AM3677 preincubation on Bmax for [^3H]CP55,940 (irreversible binding)",[14],unaffected; also recorded: did not affect
same,effect on cAMP in non-transfected cells,[15],had no effect
same,"potency relative to AEA, [^35S]GTPγS binding",[4]; more potent than AEA,~100 fold
same,"potency relative to CP55,940, [^35S]GTPγS binding","[4]; more potent than CP55,940",~ 23 fold
same,EC50,[4]; mean ± SEM,50 ± 20 nM
same,"maximum response, [^35S]GTPγS binding","[4]; relative to CP55,940 (maximum = response to 10 μM CP55,940), mean ± SEM, n = 3",32 ± 2.1%
same,"maximal efficacy, inhibition of forskolin-activated cAMP formation",[2]; at micromolar concentrations,~ 60%
same,"potency relative to AEA, inhibition of forskolin-stimulated cAMP production",[2],~ 200 fold
same,IC50,"[2]; read-out: IC50, inhibition of forskolin-activated cAMP formation, Flp-In-293 cells overexpressing hCB1R, 5 μM forskolin, mean ± SEM, n = 3",27.1 ± 2.2 nM
same,Ki,[16],2.4 nM
same,degree of irreversible labeling,[17],comparable to that displayed by WT hCB1R
same,selectivity vs CB2R,[3],~ 40 fold
same,manner of binding,[3]; rCB1R,irreversible
"CCCCCCC(C)(C)c1ccc([C@@H]2C[C@H](O)CC[C@H]2CCCO)c(O)c1 [CP55,940, reference compound]",Kd,[18],5.4 ± 0.8 nM
same,specific binding,[12],No specific
same,EC50,[4]; mean ± SEM,1100 ± 200 nM
